# Measured values from ChEMBL document CHEMBL4020827, “Targeting Multiple Effector Pathways in Pancreatic Ductal Adenocarcinoma with a G-Quadruplex-Binding Small Molecule” (J Med Chem, 2018).
# Key:
# [1] = Binding affinity to 5'-FAM/3'-TAMRA labeled BCL2 promoter G-quadruplex DNA (unknown origin) assessed as change in melting temperature at 1 uM by FRET assay
# Outline: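 FRET melting with FAM/TAMRA dual-labelled oligonucleotides at 400 nM, annealed at 95 °C for 10 min in 60 mM potassium cacodylate pH 7.4 and slowly cooled. Ligand final 1 μM; solution contains 50 mM K+. Fluorescence read every 0.5 °C over 30–100 °C with 30 s hold, excitation 450–495 nm and emission 515–545 nm. ΔTm from curve fitting, triplicate measurements.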
# PANC-1 [2] = experiment: Effect on MAPK12 gene expression in human PANC1 cells at 400 nM after 24 hrs by RNA sequence analysis relative to control; assay type: functional
# MIA PaCa-2 [3] = experiment: Effect on TEAD2 gene expression in human MIAPaCa2 cells at 400 nM after 6 hrs by RNA sequence analysis relative to control; assay type: functional
# Outline: (§1)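 RNA-seq: cells seeded overnight in 60 mm plates (PANC-1 0.35 x 10^6, MIA PaCa-2 1.5 x 10^6 cells/well), then exposed to 400 nM compound for 6 or 24 h against untreated controls. Cell lines mycoplasma-free by RNA-capture ELISA and STR-profiled. Differentially expressed genes called at FDR < 0.1.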
# Mus musculus = experiment: Hepatotoxicity in CD-1 nude mouse xenografted with human MIAPaCa2 cells at 15 mg/kg, iv administered twice weekly for 4 weeks by hematoxylin and eosin staining based assay; assay type: toxicity, organism-based; conditions: in vivo, 672 h
# MIA PaCa-2 [4] = experiment: Effect on GLI1 gene expression in human MIAPaCa2 cells at 400 nM after 6 hrs by RNA sequence analysis relative to control; assay type: functional
# Outline: (§2)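 PANC-1 (0.35 x 10^6) or MIA PaCa-2 (1.5 x 10^6) cells seeded overnight in 60 mm plates, then exposed to 400 nM compound for 6 or 24 h; untreated cells as controls. Cells were mycoplasma-free and STR-certified. Differential expression by RNA-seq, called at FDR < 0.1.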
# PANC-1 [5] = experiment: Effect on AKT1S1 gene expression in human PANC1 cells at 400 nM after 24 hrs by RNA sequence analysis relative to control; assay type: functional; outline: as §2
# MIA PaCa-2 [6] = experiment: Effect on MAPK11 gene expression in human MIAPaCa2 cells at 400 nM after 24 hrs by RNA sequence analysis relative to control; assay type: functional
# MIA PaCa-2 [7] = experiment: Effect on ULK1 gene expression in human MIAPaCa2 cells at 400 nM after 6 hrs by RNA sequence analysis relative to control; assay type: functional; outline: as §1
# PANC-1 [8] = experiment: Effect on CTBP1 gene expression in human PANC1 cells at 400 nM after 24 hrs by RNA sequence analysis relative to control; assay type: functional; outline: as §2
# MIA PaCa-2 [9] = experiment: Antitumor activity against human MIAPaCa2 cells xenografted in CD-1 nude mouse assessed as tumor growth inhibition administered twice weekly for 4 weeks; assay type: functional, cell-based
# Outline: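 Female CD-1 nude mice (2-3 months, 20−25 g) given 5 x 10^6 MIA PaCa-2 cells s.c. in right flank in RPMI + Matrigel; dosing began once tumors were established (~13 days, mean 0.05 cm3). Groups of eight received IV doses in saline, twice weekly for 28 days (8 doses), against a saline group. Tumors measured by calliper (length × width × height × π/6) every 3−4 days, to day 62; Student's t test.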
# PANC-1 [10] = experiment: Effect on TP73 gene expression in human PANC1 cells at 400 nM after 24 hrs by RNA sequence analysis relative to control; assay type: functional; outline: as §1
# PANC-1 [11] = experiment: Effect on GLI2 gene expression in human PANC1 cells at 400 nM after 6 hrs by RNA sequence analysis relative to control; assay type: functional; outline: as §2
# MIA PaCa-2 [12] = experiment: Effect on ULK1 gene expression in human MIAPaCa2 cells at 400 nM after 24 hrs by RNA sequence analysis relative to control; assay type: functional; outline: as §1
# MIA PaCa-2 [13] = experiment: Effect on PRKCZ gene expression in human MIAPaCa2 cells at 400 nM after 6 hrs by RNA sequence analysis relative to control; assay type: functional; outline: as §1
smiles,measurement,setting,value
O=C1c2ccc3c4c(c(NCCN5CCCC5)cc(c24)C(=O)N1CCCN1CCOCC1)C(=O)N(CCCN1CCOCC1)C3=O,ΔTm,[1],13.3 °C
same,log2FC,PANC-1 [2],-1.44
same,log2FC,MIA PaCa-2 [3],-0.65
same,Activity,Mus musculus,Non-Toxic
same,log2FC,MIA PaCa-2 [4],-0.61
same,log2FC,PANC-1 [5],-0.83
same,log2FC,MIA PaCa-2 [6],-2.56
same,log2FC,MIA PaCa-2 [7],0.03
same,log2FC,PANC-1 [8],-0.98
same,TGI,MIA PaCa-2 [9],Dose-dependent effect
same,log2FC,PANC-1 [10],-0.99
same,log2FC,PANC-1 [11],-0.67
same,log2FC,MIA PaCa-2 [12],-0.6
same,log2FC,MIA PaCa-2 [13],-1.87
